20 molecules from ChEMBL document CHEMBL1131524, “Azapeptides as inhibitors and active site titrants for cysteine proteinases” (J Med Chem, 1998) can be followed below.

Assay [1] concerns the target Cathepsin B (Bos taurus) (UniProt P07688). Kind of assay: The apparent second-order rate constant for inactivation of bovine cathepsin B enzyme. Apparent rate constant was determined from repeats of Kobs vs [I] using at least 5 values of [I]. The essentials: (§1)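 Bovine spleen cathepsin B was activated with 10 mM dithiothreitol, and its active concentration was set by E-64 titration. Assays ran in 25 mM sodium acetate, 1 mM EDTA, pH 5.3, with 20% CH3CN and 80 μM Cbz-Lys-ONp, monitored at 326 nm. Inactivation was analysed by Kitz–Wilson, with kobsd from semilog plots of activity versus time.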

In assay [2] the target is T1, Papain (Carica papaya) (UniProt P00784).
T1 sequence (whole entry): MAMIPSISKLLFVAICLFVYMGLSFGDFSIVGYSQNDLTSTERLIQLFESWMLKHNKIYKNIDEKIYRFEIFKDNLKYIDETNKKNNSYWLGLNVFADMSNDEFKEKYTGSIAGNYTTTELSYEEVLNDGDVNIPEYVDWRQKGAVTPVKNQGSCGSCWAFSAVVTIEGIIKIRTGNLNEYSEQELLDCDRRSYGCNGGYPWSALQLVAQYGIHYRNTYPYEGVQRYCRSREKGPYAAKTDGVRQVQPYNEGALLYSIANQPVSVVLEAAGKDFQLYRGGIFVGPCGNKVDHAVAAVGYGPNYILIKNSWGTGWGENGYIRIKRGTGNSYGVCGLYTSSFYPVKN
In words: The apparent second-order rate constant for inactivation of papain enzyme. Apparent rate constant was determined from repeats of Kobs vs [I] using at least 5 values of [I]. The essentials:
(§2)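 Papain purified from mercuripapain on Hg-Sepharose, then activated with L-cysteine for 15 min at room temperature in 50 mM K2HPO4, 1 mM EDTA, pH 6.3. Assays used 50 μM Cbz-Gly-ONp in buffer with 20% CH3CN, followed at 340 nm and corrected for spontaneous hydrolysis. Analysis was by Kitz–Wilson, with kobsd taken from slopes of semilog activity-versus-time plots.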

The target of assay [3] is Cathepsin B (Bos taurus) (UniProt P07688). Kind of assay: Specificity constant is determined from the ratio of the inactivation rate constants (Kcat/Km)of the cathepsin B.
Assay [4] deals with T1, Papain (Carica papaya). In words: Specificity constant is determined from the ratio of the inactivation rate constants (Kcat/Km)of the papain.
Assay [5] addresses Cathepsin B (Bos taurus) (UniProt P07688). In words: The apparent second-order rate constant for inactivation of bovine cathepsin B enzyme. Apparent rate constant was determined from repeats of Kobs vs [I] using at least 5 values of [I], where I=0.2 mM. Summed up: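 Bovine spleen cathepsin B, activated with 10 mM dithiothreitol, in 25 mM sodium acetate pH 5.3 with 1 mM EDTA and 20% CH3CN (v/v). Substrate 80 μM Cbz-Lys-ONp; hydrolysis followed at 326 nm (Δε 9060 M⁻¹ cm⁻¹). Enzyme concentration set by E-64 titration. Kitz–Wilson analysis: k_obsd from slopes of semilog plots of activity vs time.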

Assay [6] deals with T1, Papain (Carica papaya). In words: Specificity constant is determined from the ratio of the inactivation rate constants (Kcat/Km)of the papaine.
Assay [7] deals with Cathepsin B (Bos taurus) (UniProt P07688). Kind of assay: The apparent second-order rate constant for inactivation of bovine cathepsin B enzyme. Apparent rate constant was determined from repeats of Kobs vs [I] using at least 5 values of [I], where I=0.95 mM. Summed up:
as §1

In assay [8] the target is T1, Papain (Carica papaya). In words: Specificity constant is determined from the ratio of the inactivation rate constants (Kcat/Km)of the papain.
In assay [9] the target is T1, Papain (Carica papaya). In words: The apparent second-order rate constant for inactivation of papain enzyme. Apparent rate constant was determined from repeats of Kobs vs [I] using at least 5 values of [I] where I=0.95 mM. The essentials: as §2

As for `CC(=O)N[C@@H](Cc1ccccc1)C(=O)NNC(=O)Nc1ccc([N+](=O)[O-])cc1`, the results for the k2/Ki at Cathepsin B (Bos taurus) [1] and at Papain (Carica papaya) [2] were 0 M⁻¹ s⁻¹ and 1 M⁻¹ s⁻¹, respectively.

In the case of `O=C(N[C@@H](Cc1ccccc1)C(=O)Oc1ccc([N+](=O)[O-])cc1)OCc1ccccc1`, the k cat/Km on Cathepsin B (Bos taurus) [3] turned out to be 80000 M⁻¹ s⁻¹; at Papain (Carica papaya) [4], 120000 M⁻¹ s⁻¹.

For `COC(=O)N(C)NC(=O)[C@H](Cc1ccccc1)NC(C)=O`, the k2/Ki at Papain (Carica papaya) [2] worked out at 0.05 M⁻¹ s⁻¹.

Regarding `CC(=O)N[C@@H](Cc1ccccc1)C(=O)NN(C)C(=O)Oc1ccccc1`, the k obs / 1 at Cathepsin B (Bos taurus) [5] worked out at 18. Besides, the results for the k cat/Km at Cathepsin B (Bos taurus) [3] and at Papain (Carica papaya) [6] were 18 M⁻¹ s⁻¹ and 110 M⁻¹ s⁻¹, respectively. Besides, the k2/Ki on Papain (Carica papaya) [2] came to 110 M⁻¹ s⁻¹.

With `C[C@H](NC(=O)OCc1ccccc1)C(=O)Oc1ccc([N+](=O)[O-])cc1`, the k cat/Km on Cathepsin B (Bos taurus) [3] was found to be 450000 M⁻¹ s⁻¹; on Papain (Carica papaya) [4] it was 800000 M⁻¹ s⁻¹.

Consider `CC(=O)N[C@@H](Cc1ccccc1)C(=O)NNC(=O)Oc1ccc([N+](=O)[O-])cc1`, for which the k2/Ki at Papain (Carica papaya) [2] is > 70000 M⁻¹ s⁻¹.

As to `CC(=O)N[C@@H](Cc1ccccc1)C(=O)NNC(=O)OCc1ccccc1`, the k2/Ki at Cathepsin B (Bos taurus) [1] came out at 310 M⁻¹ s⁻¹; at Papain (Carica papaya) [2], 30500 M⁻¹ s⁻¹.

For `COC(=O)NNC(=O)[C@H](Cc1ccccc1)NC(C)=O`, on Papain (Carica papaya) [2], the k2/Ki was 19 M⁻¹ s⁻¹.

As for `CC(=O)N[C@@H](Cc1ccccc1)C(=O)NNC(=O)OCC(Cl)(Cl)Cl`, the k2/Ki at Cathepsin B (Bos taurus) [1] stood at 730 M⁻¹ s⁻¹; at Papain (Carica papaya) [2] it was 11800 M⁻¹ s⁻¹. Besides, the k cat/Km turned out to be 730 M⁻¹ s⁻¹ at Cathepsin B (Bos taurus) [3] and 11800 M⁻¹ s⁻¹ on Papain (Carica papaya) [6].

`CC(=O)N[C@@H](Cc1ccccc1)C(=O)NNC(=O)Oc1ccccc1`: the k2/Ki on Cathepsin B (Bos taurus) [1] worked out at 7730 M⁻¹ s⁻¹; on Papain (Carica papaya) [2] it was 67600 M⁻¹ s⁻¹. Besides, the k cat/Km was determined as 7730 M⁻¹ s⁻¹ at Cathepsin B (Bos taurus) [3] and 67600 M⁻¹ s⁻¹ at Papain (Carica papaya) [6].

For `CC(=O)N[C@@H](Cc1ccccc1)C(=O)NNC(=O)OCC(C)C`, the k2/Ki on Papain (Carica papaya) [2] came to 55 M⁻¹ s⁻¹.

Consider `CC(=O)N[C@@H](Cc1ccccc1)C(=O)NN(C)C(=O)OCC(Cl)(Cl)Cl`, for which, at Cathepsin B (Bos taurus) [7], the kobs/[I] turned out to be 0.34 M⁻¹ s⁻¹. In addition, the k2/Ki at Papain (Carica papaya) [2] came to 12 M⁻¹ s⁻¹.

With `CC(=O)N[C@@H](Cc1ccccc1)C(=O)NNC(=O)OCCBr`, the results for the k2/Ki at Cathepsin B (Bos taurus) [1] and on Papain (Carica papaya) [2] were 90 M⁻¹ s⁻¹ and 1250 M⁻¹ s⁻¹, respectively.

`CCOC(=O)NNC(=O)[C@H](Cc1ccccc1)NC(C)=O`: on Papain (Carica papaya) [2], the k2/Ki is 47 M⁻¹ s⁻¹.

Consider `CC(=O)N[C@@H](Cc1ccccc1)C(=O)NNC(N)=O`, for which the results for the k2/Ki on Cathepsin B (Bos taurus) [1] and at Papain (Carica papaya) [2] were 0 M⁻¹ s⁻¹ and 4 M⁻¹ s⁻¹, respectively.

Consider `CC(=O)N[C@@H](Cc1ccccc1)C(=O)NNC(=O)OCCCl`, for which the figures for the k2/Ki at Cathepsin B (Bos taurus) [1] and at Papain (Carica papaya) [2] were 54 M⁻¹ s⁻¹ and 1150 M⁻¹ s⁻¹, respectively.

Consider `CC(=O)N[C@@H](Cc1ccccc1)C(=O)N/N=C(/N)S`, for which the k2/Ki on Papain (Carica papaya) [2] was 0.03 M⁻¹ s⁻¹.

In the case of `NCCCC[C@H](NC(=O)OCc1ccccc1)C(=O)Oc1ccc([N+](=O)[O-])cc1`, the k cat/Km on Cathepsin B (Bos taurus) [3] stood at 776000 M⁻¹ s⁻¹; on Papain (Carica papaya) [8] it was 853000 M⁻¹ s⁻¹.

Take `CC(=O)N[C@@H](Cc1ccccc1)C(=O)NN(Cc1ccccc1)C(=O)Oc1ccccc1`: the kobs/[I] at Cathepsin B (Bos taurus) [7] was < 0.2 M⁻¹ s⁻¹; on Papain (Carica papaya) [9], 0.3 M⁻¹ s⁻¹.

For `CCOC(=O)N(C)NC(=O)[C@H](Cc1ccccc1)NC(C)=O`, on Papain (Carica papaya) [2], the k2/Ki worked out at 0.05 M⁻¹ s⁻¹.
